From ChEMBL document CHEMBL3351972, “Indole-3-ethylsulfamoylphenylacrylamides: potent histone deacetylase inhibitors with anti-inflammatory activity” (Eur J Med Chem, 2014) come the findings set out here.

For data set [1], the system named is RAW264.7. Kind of data set: Anti-inflammatory activity in LPS-stimulated mouse RAW264.7 cells assessed as suppression of PGE2 production pre-incubated for 1 hr before LPS stimulation for 24 hrs by enzyme immunoassay method. It is filed as functional, cell-based. The method in brief: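 RAW 264.7 cells (1 × 10⁶) were treated with or without compound for 1 h, then stimulated with LPS (25 ng/mL) for 24 h at 37 °C. PGE₂ in culture supernatants was measured by EIA kit.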

A short description of data set [2]: Retention time of the compound by HPLC method. It is filed as physicochemical.
A further data set addresses Histone deacetylase. Kind of data set: Inhibition of HDAC in human HeLa cells nuclear extracts incubated for 30 mins by fluorescent assay. The format is cell-free.
Data set [3] has as its system RAW264.7. Kind of data set: Anti-inflammatory activity in LPS-stimulated mouse RAW264.7 cells assessed as suppression of IL6 production pre-incubated for 1 hr before LPS stimulation for 24 hrs by ELISA method. It is filed as functional, cell-based. The method in brief: (§1)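 IL-6 and TNF-α were measured by ELISA. RAW 264.7 cells (1 × 10⁶) were plated and pretreated with or without compound for 1 h, then stimulated with LPS (25 ng/mL) for 24 h at 37 °C.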
A general note: An ELISA detects its analyte on a solid surface through an enzyme-linked reagent.

The test system of data set [4] is RAW264.7. The data set can be described thus: Anti-inflammatory activity in LPS-stimulated mouse RAW264.7 cells assessed as suppression of nitric oxide production pre-incubated for 1 hr before LPS stimulation for 24 hrs by Griess reagent based assay. It is filed as functional, cell-based. The method in brief: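 Nitrite concentration was quantified against a standard dilution series of sodium nitrite.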

Data set [5] relates to RAW264.7. Kind of data set: Anti-inflammatory activity in LPS-stimulated mouse RAW264.7 cells assessed as suppression of TNFalpha production pre-incubated for 1 hr before LPS stimulation for 24 hrs by ELISA method. The format is functional, cell-based. The method in brief:
as §1

The subject of data set [6] is RAW264.7. Kind of data set: Anti-inflammatory activity in LPS-stimulated mouse RAW264.7 cells assessed as suppression of iNOS protein expression at 0.01 to 1 uM pre-incubated for 30 mins before LPS stimulation for 24 hrs by Western blotting method. It is filed as functional, cell-based. The gist of the method: (§2)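 RAW 264.7 cells (1 × 10⁶/well) were pretreated with compound at 0.01–1 for 30 min, then stimulated with LPS (25 ng/mL) for 24 h. Whole-cell extracts were cleared at 17,000 g for 30 min at 4 °C, and protein was measured by Bradford. Blots were blocked in 5% milk/TBST, probed with primary antibody overnight at 4 °C, then HRP secondary (1:1000) 1 h RT. Data are mean ± SEM of three replicates, compared with the LPS-only group.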
(In general: Immunoblotting shows a protein as a band on a membrane.)

For data set [7], the system named is RAW264.7. The data set can be described thus: Inhibition of HDAC in mouse RAW264.7 cells assessed as increase in histone H3 acetylation at > 0.1 uM incubated for 24 hrs by Western blotting method.
The test system of data set [8] is RAW264.7. Kind of data set: Toxicity against mouse RAW264.7 cells assessed as reduction in cell viability at 0.01 to 1 uM incubated for 24 hrs by MTT assay. The format is cell-based. The settings on record: raw264.7, 24 h. The gist of the method:
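Macrophages were exposed to compound at 0.01–1 for 24 h. Viability was then assessed by MTT assay.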
A general note: Tetrazolium assays rely on reduction of a dye to a coloured formazan, in cell work by metabolically active cells.

Data set [9] concerns the target Transcription factor p65 (Mus musculus) (UniProt Q04207). Kind of data set: Inhibition of p65 phosphorylation in LPS-stimulated mouse RAW264.7 cells at 0.01 to 1 uM pre-incubated for 30 mins before LPS stimulation for 24 hrs by Western blotting method. The format is cell-based. The method in brief:
as §2

Data set [10] deals with Rattus norvegicus. Kind of data set: Anti-inflammatory activity in Wistar rat model of carrageenan-induced edema assessed as reduction in right hind paw thickness at 20 mg/kg, po dosed 1 hour before carrageenan injection measured 3 hrs post carrageenan challenge by digital plethysmometry. The format is functional, organism-based. Details: dose 20 mg/kg. The method in brief: (§3)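 Male Wistar rats (7 weeks) were randomised into eight groups. They were dosed orally 1 h before carrageenan: vehicle (1% carboxymethyl cellulose + 0.5% Tween 80), test suspensions at 20 mg/kg, or indomethacin as positive control at 1 mg/kg. Carrageenan (0.5% w/v in saline) was injected intradermally into the base of the right hind paw. Paw change was read at 3 h by digital caliper and plethysmometer.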

Data set [11] has as its system RAW264.7. The data set can be described thus: Anti-inflammatory activity in LPS-stimulated mouse RAW264.7 cells assessed as suppression of COX2 protein expression at 0.01 to 1 uM pre-incubated for 30 mins before LPS stimulation for 24 hrs by Western blotting method. It is filed as functional, cell-based. The gist of the method: as §2
The subject of data set [12] is Rattus norvegicus. The data set can be described thus: Anti-inflammatory activity in Wistar rat model of carrageenan-induced edema assessed as reduction in right hind paw thickness at 1 mg/kg, po dosed 1 hour before carrageenan injection measured 3 hrs post carrageenan challenge by digital plethysmometry. It is filed as functional, organism-based. Details: dose 1 mg/kg. The gist of the method:
as §3

Activity calls are given as the source filed them. No cut-off for these calls is given here.

Sequence of Transcription factor p65 (Mus musculus) (Q04207 whole entry): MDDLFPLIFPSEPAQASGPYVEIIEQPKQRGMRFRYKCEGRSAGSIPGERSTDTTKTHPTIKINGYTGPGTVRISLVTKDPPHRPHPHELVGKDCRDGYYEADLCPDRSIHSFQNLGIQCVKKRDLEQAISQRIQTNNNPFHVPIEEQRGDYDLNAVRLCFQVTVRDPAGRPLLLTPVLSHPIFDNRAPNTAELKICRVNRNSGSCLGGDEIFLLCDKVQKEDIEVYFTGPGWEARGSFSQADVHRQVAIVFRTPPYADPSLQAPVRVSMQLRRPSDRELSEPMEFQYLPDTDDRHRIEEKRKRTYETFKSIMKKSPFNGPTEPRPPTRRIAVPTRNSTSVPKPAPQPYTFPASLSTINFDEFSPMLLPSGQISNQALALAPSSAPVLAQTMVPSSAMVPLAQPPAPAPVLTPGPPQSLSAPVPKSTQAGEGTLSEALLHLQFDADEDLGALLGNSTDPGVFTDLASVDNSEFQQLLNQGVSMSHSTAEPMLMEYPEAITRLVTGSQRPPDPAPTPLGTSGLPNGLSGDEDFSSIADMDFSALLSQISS

In the case of `Cc1[nH]c2ccccc2c1CCN(C)S(=O)(=O)c1ccc(/C=C/C(=O)NO)cc1`, the IC50 (in general, the concentration that inhibits the measured activity by half) is 2900 nM in the data set with RAW264.7 [1]; 47.4 nM against Histone deacetylase; 5.5 nM in the data set on RAW264.7 [3]; 1000 nM with RAW264.7 [4]; above 10000 nM with RAW264.7 [5]. Further, the Retention_time in data set [2] was determined as 25.51 min.
In the case of `CCN(CCc1c(C)[nH]c2ccccc12)S(=O)(=O)c1ccc(/C=C/C(=O)NO)cc1`, the IC50 is 2900 nM in the data set with RAW264.7 [1]; 29.6 nM at Histone deacetylase; 5.9 nM in the data set with RAW264.7 [3]; 1200 nM in the data set on RAW264.7 [4]; above 10000 nM in the data set on RAW264.7 [5]. In addition, the Retention_time in data set [2] amounted to 27.17 min.
On to `O=C(/C=C/c1cccc(S(=O)(=O)Nc2ccccc2)c1)NO` [BELINOSTAT], for which the IC50 in the data set with RAW264.7 [1] came out at 8280 nM; in the data set with RAW264.7 [3], 0.059 nM; with RAW264.7 [4], 2200 nM; in the data set on RAW264.7 [5], 4700 nM.
Take `Cc1[nH]c2ccccc2c1CCNS(=O)(=O)c1ccc(C(=O)NO)cc1`: the IC50 is above 10000 nM in the data set on RAW264.7 [1]; 771.8 nM against Histone deacetylase; 23.9 nM with RAW264.7 [3]; above 10000 nM with RAW264.7 [4]; above 10000 nM in the data set with RAW264.7 [5]. The compound also came in with a Retention_time in data set [2] of 21.88 min.
As for `Cc1[nH]c2ccccc2c1CCNS(=O)(=O)c1ccc(/C=C/C(=O)NO)cc1`, the inhibition entry in the data set on RAW264.7 [6], in the data set with RAW264.7 [7], in the data set with Rattus norvegicus [10] and in the data set with RAW264.7 [11] was “Active” each time. Moreover, the IC50 was found to be 330 nM in the data set with RAW264.7 [1]; 2.8 nM against Histone deacetylase; 20 nM in the data set on RAW264.7 [3]; 740 nM with RAW264.7 [4]; 480 nM in the data set with RAW264.7 [5]. Further, the Retention_time in data set [2] amounted to 23.3 min. Besides, the Activity result in the data set on RAW264.7 [8] is reported as “Non-toxic”. Moreover, the inhibition entry in data set [9] is “Dose-dependent effect”.
On to `O=C(/C=C/c1ccc(S(=O)(=O)NCCc2c[nH]c3ccccc23)cc1)NO`, for which the IC50 turned out to be 2200 nM with RAW264.7 [1]; 6.6 nM against Histone deacetylase; 0.014 nM in the data set on RAW264.7 [3]; 740 nM in the data set on RAW264.7 [4]; 1200 nM in the data set with RAW264.7 [5]. The Retention_time in [2] came out at 22.17 min.
Take `Cc1[nH]c2ccccc2c1CCN(C(C)C)S(=O)(=O)c1ccc(/C=C/C(=O)NO)cc1`: the IC50 with RAW264.7 [1] is 7400 nM; on Histone deacetylase it was 9.2 nM; with RAW264.7 [3] it was 4.5 nM; in the data set on RAW264.7 [4] it was 1600 nM; with RAW264.7 [5], above 10000 nM. Besides, the Retention_time in data set [2] was found to be 28.67 min.
`Cn1cc(CCNS(=O)(=O)c2ccc(/C=C/C(=O)NO)cc2)c2ccccc21`: the IC50 in the data set with RAW264.7 [1] came to 1500 nM; at Histone deacetylase, 5.7 nM; in the data set with RAW264.7 [3], 32 nM; in the data set with RAW264.7 [4] it was 290 nM; in the data set on RAW264.7 [5], 620 nM. The Retention_time in data set [2] worked out at 24.21 min.
Take `Cc1[nH]c2ccccc2c1CCNS(=O)(=O)c1cccc(/C=C/C(=O)NO)c1`: the inhibition result with RAW264.7 [6], with RAW264.7 [7], in the data set on Rattus norvegicus [10] and in the data set on RAW264.7 [11] was “Active” in each case. The IC50 in the data set on RAW264.7 [1] was determined as 320 nM; against Histone deacetylase, 7.9 nM; in the data set on RAW264.7 [3] it was 13 nM; in the data set with RAW264.7 [4], 360 nM; in the data set on RAW264.7 [5] it was 1500 nM. The Retention_time in [2] stood at 23.3 min. Further, the Activity result in the data set with RAW264.7 [8] was “Non-toxic”. The inhibition entry in [9] was “Dose-dependent effect”.
Take `Cc1c(CCNS(=O)(=O)c2ccc(/C=C/C(=O)NO)cc2)c2ccccc2n1C`: the inhibition result with RAW264.7 [6], in the data set on RAW264.7 [7], in the data set on Rattus norvegicus [10] and with RAW264.7 [11] was “Active” each time. Besides, the half-maximal inhibitory concentration (IC50) with RAW264.7 [1] was determined as 150 nM; against Histone deacetylase, 3.3 nM; with RAW264.7 [3] it was 14 nM; with RAW264.7 [4] it was 300 nM; in the data set with RAW264.7 [5], 800 nM. Moreover, in data set [2], the Retention_time was 25.96 min. In addition, the Activity entry with RAW264.7 [8] is recorded as “Non-toxic”. For the same compound, in data set [9], the inhibition entry was “Dose-dependent effect”.
In the case of `CCN(CC)CCn1c(C)c(CCNS(=O)(=O)c2ccc(/C=C/C(=O)NO)cc2)c2ccccc21`, the IC50 in the data set on RAW264.7 [1] is 3100 nM; on Histone deacetylase, 7.3 nM; in the data set on RAW264.7 [3] it was 0.14 nM; in the data set with RAW264.7 [4], 3100 nM; in the data set with RAW264.7 [5], 1500 nM. The Retention_time in data set [2] amounted to 16.67 min.
As for `CCn1c(C)c(CCNS(=O)(=O)c2ccc(/C=C/C(=O)NO)cc2)c2ccccc21`, the inhibition result in the data set on RAW264.7 [6], in the data set with RAW264.7 [7], in the data set on Rattus norvegicus [10] and in the data set with RAW264.7 [11] was “Active” throughout. Also, the IC50 with RAW264.7 [1] turned out to be 270 nM; against Histone deacetylase, 3.4 nM; with RAW264.7 [3], 21 nM; in the data set on RAW264.7 [4], 260 nM; with RAW264.7 [5], 730 nM. The Retention_time in data set [2] was determined as 27.93 min. For the same compound, the Activity result with RAW264.7 [8] is reported as “Non-toxic”. In addition, in data set [9], the inhibition result is “Dose-dependent effect”.
Turning to `COc1ccc2c(c1)c(CC(=O)O)c(C)n2C(=O)c1ccc(Cl)cc1`, in the data set on Rattus norvegicus [12], the inhibition result was “Active”.
`O=C(/C=C/c1ccc(S(=O)(=O)N2CCc3c([nH]c4ccccc34)C2)cc1)NO`: the IC50 in the data set with RAW264.7 [1] is 7200 nM; against Histone deacetylase it was 43.9 nM; in the data set with RAW264.7 [3], 31 nM; in the data set on RAW264.7 [4], 3700 nM; in the data set with RAW264.7 [5] it was above 10000 nM. In data set [2], this compound displayed a Retention_time of 25.18 min.
